Several values for one entry are separate records, joined by “and”; a condition that tells them apart may be missing. Equal values may be shown once.
What was measured:
MYC [1] = biological target: T1, MYC (Homo sapiens, UniProt P01106); assay: Cellular thermal shift assay; assay type: cell-based; settings: PC3 cells
Procedure, shortened: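 PC3 cells (70–80% confluent; also PC3 stably expressing Flag-MYCT58A, puromycin 1.5 μg/ml selected) treated with test compound or DMSO for 30 min. Cells washed, resuspended in PBS with protease/phosphatase inhibitors plus the same compound dose, split into 7–10 aliquots (~1 million cells each), heated 2 min at graded temperatures, then 3 min room temperature. Lysates boiled 5 min at 90 °C; MYC quantified by Western blot densitometry to build melt curves.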
Target sequence in this assay (P01106 16-454): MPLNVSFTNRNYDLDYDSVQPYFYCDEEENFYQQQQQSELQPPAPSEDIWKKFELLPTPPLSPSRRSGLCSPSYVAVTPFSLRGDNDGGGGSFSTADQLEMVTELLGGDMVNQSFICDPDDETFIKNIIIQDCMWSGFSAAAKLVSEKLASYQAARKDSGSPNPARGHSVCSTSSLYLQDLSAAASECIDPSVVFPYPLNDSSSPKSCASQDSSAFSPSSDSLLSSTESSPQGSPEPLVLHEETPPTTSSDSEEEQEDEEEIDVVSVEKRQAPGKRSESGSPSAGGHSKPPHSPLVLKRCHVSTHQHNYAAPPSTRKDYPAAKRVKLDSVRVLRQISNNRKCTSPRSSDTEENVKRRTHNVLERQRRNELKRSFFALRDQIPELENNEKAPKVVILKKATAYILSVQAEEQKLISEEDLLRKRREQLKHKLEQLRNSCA

MYC [2] = biological target: T1, MYC; assay: Biotinylated compound pull down, MYC; assay type: binding; settings: for competition of MYC binding to Biotin-361: PC3 cell lysate, excess competitor
Procedure, shortened: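 Nuclear extract from PC3 cells prepared with a nuclear co-IP kit in low co-IP buffer at 150 mM NaCl final. Extract pre-cleared on streptavidin beads 1 hr at 4 °C. About 100 μg extract incubated overnight at 4 °C on a rotator with 1 to 10 μM biotinylated test compound, 10 μM D-biotin or DMSO. Recombinant MYC (0.5 μg) run the same way in buffer with 1% BSA, without pre-clearing. Bound MYC detected by Western blot. For competition, lysate pre-treated with competitor before biotin probe (5 μM).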
Target sequence in this assay (P01106 16-454): as above

MYC [3] = biological target: T1, MYC; assay: STD NMR, MYC; assay type: binding; settings: 975 phosphate analog 100 μM, G5 200 μM
Procedure, shortened: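 Buffer: 50 mM HEPES, 500 mM NaCl, 10 mM β-mercaptoethanol, 5% glycerol, 30 mM imidazole. Ligand spectra recorded with and without each protein individually.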
Target sequence in this assay (P01106 368-454): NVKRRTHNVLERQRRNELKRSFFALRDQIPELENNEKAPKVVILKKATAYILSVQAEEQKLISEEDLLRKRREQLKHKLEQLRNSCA

HIF-1α = HIF-1α (Homo sapiens, UniProt Q16665); assay: Biotinylated compound pull down, HIF-1α; assay type: binding; settings: cell lysates
HIF-1α, sequence (Q16665 whole entry): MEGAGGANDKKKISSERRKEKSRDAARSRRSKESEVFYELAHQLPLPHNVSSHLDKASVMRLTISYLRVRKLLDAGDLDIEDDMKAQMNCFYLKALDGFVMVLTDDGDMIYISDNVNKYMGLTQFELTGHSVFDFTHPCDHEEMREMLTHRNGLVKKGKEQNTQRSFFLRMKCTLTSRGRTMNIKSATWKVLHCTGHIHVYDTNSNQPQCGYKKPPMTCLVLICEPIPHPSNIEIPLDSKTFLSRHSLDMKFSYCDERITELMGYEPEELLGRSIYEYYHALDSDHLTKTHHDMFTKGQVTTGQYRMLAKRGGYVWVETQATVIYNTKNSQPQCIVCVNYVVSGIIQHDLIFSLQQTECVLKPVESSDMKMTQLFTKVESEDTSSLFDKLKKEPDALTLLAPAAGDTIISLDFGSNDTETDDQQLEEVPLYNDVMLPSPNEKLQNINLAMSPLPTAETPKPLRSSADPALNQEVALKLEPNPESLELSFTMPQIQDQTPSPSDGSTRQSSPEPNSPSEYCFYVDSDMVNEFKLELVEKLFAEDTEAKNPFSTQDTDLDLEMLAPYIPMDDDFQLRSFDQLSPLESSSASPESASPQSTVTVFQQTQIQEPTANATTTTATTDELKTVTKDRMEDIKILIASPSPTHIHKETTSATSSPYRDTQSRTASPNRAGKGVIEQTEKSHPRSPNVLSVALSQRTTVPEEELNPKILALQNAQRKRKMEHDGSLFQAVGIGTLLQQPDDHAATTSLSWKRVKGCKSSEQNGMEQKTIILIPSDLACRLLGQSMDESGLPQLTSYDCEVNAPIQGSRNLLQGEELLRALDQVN
Procedure, shortened: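 A biotin-conjugated test compound was used as bait. Nuclear complexes came from exponentially growing PC3 and P493–6 cells, extracted with a nuclear complex co-IP kit. The pull-down ran in low co-IP buffer with NaCl added to a final 150 mM.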

MYC353–439 = MYC353–439 (Homo sapiens, UniProt P01106); assay: Fluorescence polarization competition assay against 10074-G5; assay type: binding
MYC353–439, sequence (P01106 368-454): as the sequence (P01106 368-454) above

MYC [4] = assay: Western blot of MYC protein level, stability and phosphorylation in cells; assay type: cell-based, human; settings: 8 μM
Procedure, shortened: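 PC3 cells, or PC3 stably expressing Flag-MYC, Flag-MYCT58A or Flag-MYCS62A (lentiviral, 1.5 μg/ml puromycin selection), were used. For stability, cells were pretreated 3 hr with compound or DMSO, then given cycloheximide and harvested at time points. MYC, pT58, pS62, GSK3β and pGSK3β S9 were detected by western blot over a time course. Band intensities were densitometrically quantified.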

GSK3β-mediated MYC pT58 = GSK3β-mediated MYC pT58 (Homo sapiens, UniProt P01106); assay: In vitro kinase assay; assay type: biochemical; settings: 6 μM
GSK3β-mediated MYC pT58, sequence (P01106 16-454): as the sequence (P01106 16-454) above
Procedure, shortened: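 Phosphorylation reactions were run in kinase buffer (25 mM Tris-HCl pH 7.5, 5 mM β-glycerophosphate, 2 mM DTT, 0.1 mM sodium vanadate, 10 mM MgCl₂) at room temperature for 2 hr in total.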

[5] = test system: MYC-dependent cancer cells; assay: Cell viability, MYC-dependent cancer cells; assay type: cell-based; settings: prostate cancer cells versus PC12, 5 days
Procedure, shortened: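 Cells were seeded at 1000 to 5000 per well in 96-well plates, depending on cell type. Viable cells were counted, or MTS absorbance was read at 490 nm, 2 to 7 days after treatment. MycCaP, PC3, LNCaP and P493–6 were grown in RPMI1640, SK-N-BE(2) in F12 and MV411 in IMDM, each with 10% heat-inactivated FBS and 1% penicillin-streptomycin.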

[6] = test system: MYC transcriptional activity (E-box-luciferase); assay: E-box luciferase reporter assay in vitro; assay type: cell-based
Procedure, shortened: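 MycCaP cells stably carrying either MYC E-box-luciferase reporter or control mCherry-P2A-luciferase vector plated 10000 cells/well. Serial dilution of test compound added the next day; luminescence read by Steady-Glo after 4 hr treatment.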

[7] = Pharmacokinetics of 975 in CD-1 mice; settings: male, CD-1, mouse, in vivo, po
MycCaP tumor allografts = assay: MycCaP allograft/xenograft mouse model; assay type: in vivo
Procedure, shortened: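 Male FVB (allograft) or NSG (xenograft) mice, 6–8 weeks, ~25 g, acclimated >4 days. Injected s.c. in flanks with 1 × 10⁶ MycCaP E-box-luciferase cells in 100 μl Matrigel. Tumors followed by caliper ((length × width × width)/2) and by bioluminescent imaging after i.p. substrate injection. Body weight recorded. Tumor tissue assessed by H&E and immunofluorescence for Ki67, MYC pT58 and PD-L1.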

[8] = test system: Lewis Lung Carcinoma (LLC1); assay: LLC1 allograft lung cancer mouse model; assay type: in vivo; settings: 100 mg/kg/day
Procedure, shortened: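 LLC1 cells (1 × 10⁶) in PBS:matrigel 1:1 were injected subcutaneously into the flanks of female C57BL/6 mice, aged 6–8 weeks. Mice were randomised 3 days after inoculation and given test compound i.p. as 50 mg/kg twice daily (100 mg/kg/day). Tumour growth and body weight were followed, n = 7 mice/group, mean ± SEM.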

MV-411 AML xenografts = assay: MV-411 AML xenograft; assay type: in vivo, mouse
Procedure, shortened: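 Immunodeficient mice were inoculated with 5×10⁶ MV-411 cells in PBS:matrigel 1:1. They were randomised by tumour volume at ~200 to 500 mm³ and dosed with vehicle, test compound, or test compound plus Ara-C, 5 days a week for 3 weeks. Calipers were read twice weekly and volume was taken as (length × width × width)/2. Body weight was monitored, n = 4 mice/group, mean ± SEM.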

[9] = Maximum tolerated dose / acute toxicity in mice; assay type: in vivo; settings: p.o., single dose at 50, 100, 250, 500 or 1000 mg/kg
[10] = 14-day toxicology in mice; assay type: in vivo, mouse; settings: 100 mg/kg daily for 14 days, analyzed one week later
MAX(S) = MAX(S) (Homo sapiens, UniProt P61244-2 1-151); assay: EMSA
[11] = MycCaP allograft, 100 mg/kg/day i.p. for 14 days

O=[N+]([O-])c1ccc(Nc2ccccc2-c2ccccc2)c2nonc12 [Compound G5, reference compound]
thermal stability of MYC protein (CETSA) (MYC [1]; 30 min, 361 4–10 μM, G5 15–60 μM, 360 6 μM): significant thermal destabilization
competition of MYC binding to Biotin-361 (MYC [2]): competed
binding to MYC by STD NMR (MYC [3]): confirmed interaction

Cn1nc(C(F)(F)F)cc1-c1ccc(OCCCNC(=O)CCOCCOCCOCCOCCOCCOCCNC(=O)CCCC[C@@H]2SCC3NC(=O)NC32)c(-c2cc(C(F)(F)F)cc(C(F)(F)F)c2)c1O (stereo partly drawn) [Biotin-361, N-(3-((6-hydroxy-5-(1-methyl-3-(trifluoromethyl)-1H-pyrazol-5-yl)-3’,5’-bis(trifluoromethyl)-[1,1’-biphenyl]-2-yl)oxy)propyl)-1-(5-((4S)-2-oxohexahydro-1H-thieno[3,4-d]imidazol-4-yl)pentanamido)-3,6,9,12,15,18-hexaoxahenicosan-21-amide]
pull down of recombinant MYC and endogenous MYC (MYC [2]; cell lysates): pulled down
pull down of HIF-1α (HIF-1α): not MAX or another bHLH protein HIF-1α

Cn1nc(C(F)(F)F)cc1-c1ccc(OCOP(=O)(O)O)c(-c2cc(C(F)(F)F)cc(C(F)(F)F)c2)c1O [Phosphate-361, ((6-hydroxy-5-(1-methyl-3-(trifluoromethyl)-1H-pyrazol-5-yl)-3’,5’-bis(trifluoromethyl)-[1,1’-biphenyl]-2-yl)oxy)methyl dihydrogen phosphate]
competition of MYC binding to Biotin-361 (MYC [2]): competed

Cn1nc(C(F)(F)F)cc1-c1ccc(OCc2ccc(Cl)cc2)c(-c2ccc(Cl)c(C(F)(F)F)c2)c1O [Compound 975, 4’-chloro-6-((4-chlorobenzyl)oxy)-3-(1-methyl-3-(trifluoromethyl)-1H-pyrazol-5-yl)-3’-(trifluoromethyl)-[1,1’-biphenyl]-2-ol]
MYC target engagement by CETSA (MYC [1]; 8 μM): confirmed MYC target engagement
Kd (MYC353–439): 2.5 µM
MYC degradation and phosphorylation on T58 (MYC [4]): enhanced MYC degradation and phosphorylation on T58
pT58 levels in in vitro kinase assay (GSK3β-mediated MYC pT58): directly increased GSK3β-mediated MYC pT58
cell viability [5]: inhibited cell viability in a MYC-dependent manner
E-box-luciferase versus CMV-luciferase activity in vitro [6]: selectively suppressed E-box-luciferase activity
Cmax ([7]; 100 mg/kg): 41500 ng/mL and 74 µM
half-life ([7]; 100 mg/kg): 7 h
Cmax ([7]; 250 mg/kg): 54000 ng/mL and 96 µM
half-life ([7]; 250 mg/kg): 12 h
tumor inhibition, FVB versus NSG mice (MycCaP tumor allografts; 50 mg/kg twice daily, 3 days): more strongly than in immunodeficient NSG mice
pT58 and PD-L1 levels in tumor tissue (MycCaP tumor allografts; 100 mg/kg/day i.p. for 14 days): increased pT58 and PD-L1 levels
tumor growth, 975 alone (MycCaP tumor allografts; 100 mg/kg/day, 2 days on/2 days off): slowed tumor growth
tumor infiltration of immune cells (MycCaP tumor allografts; CD3+ T cells, B220+ B cells, NKp46+ NK cells, 100 mg/kg/day for 14 days): enhanced tumor infiltration of CD3+ T cells
survival (MycCaP tumor allografts; [11]): increased survival
tumor growth (MycCaP tumor allografts; [11]): significantly inhibited tumor growth
body weight [8]: no changes in body weight
tumor growth [8]: inhibited tumor growth
efficacy as a single agent (MV-411 AML xenografts; 50 mg/kg/day, 5 days a week): reduced efficacy as a single agent
body weight, combination with Ara-C (MV-411 AML xenografts; 975 50 mg/kg/day, Ara-C 20 mg/kg/day): no obvious impact on mouse body weight
tumor growth, combination with Ara-C (MV-411 AML xenografts; 975 50 mg/kg/day, Ara-C 20 mg/kg/day, 5 days a week): synergized with Ara-C
well tolerated single dose, acute toxicity [9]: up to 1000 mg/kg
gross and histological analysis of organs [10]: no obvious pathologic abnormalities
hematology, blood chemistry, kidney and liver function [10]: normal complete blood count and differential, normal blood chemistry, and normal kidney and liver function

O=P(O)(O)OCOc1ccc(-c2cc(C(F)(F)F)n[nH]2)c(O)c1-c1ccc(Cl)c(C(F)(F)F)c1 [975 phosphate analog, ((4’-chloro-6-hydroxy-3’-(trifluoromethyl)-5-(3-(trifluoromethyl)-1H-pyrazol-5-yl)-[1,1’-biphenyl]-2-yl)oxy)methyl dihydrogen phosphate]
binding to MYC by STD NMR (MYC [3]): bound to MYC

Cn1nc(C(F)(F)F)cc1-c1ccc(OCCNC(=O)CCOCCOCCOCCOCCNC(=O)CCCC[C@@H]2SCC3NC(=O)NC32)c(-c2cc(C(F)(F)F)cc(C(F)(F)F)c2)c1O (stereo partly drawn) [Biotin-975, N-(2-((6-hydroxy-5-(1-methyl-3-(trifluoromethyl)-1H-pyrazol-5-yl)-3’,5’-bis(trifluoromethyl)-[1,1’-biphenyl]-2-yl)oxy)ethyl)-1-(5-((4S)-2-oxohexahydro-1H-thieno[3,4-d]imidazol-4-yl)pentanamido)-3,6,9,12-tetraoxapentadecan-15-amide]
pull down of MYC protein (MYC [2]; 10 μM, PC3 cells): pulled down MYC protein

B1: HEX E-box oligo (dsDNA)
DNA 1: CACCCGGTCACGTGGCCTACAC
DNA 2: GTGTAGGCCACGTGACCGGGTG
binding result (MAX(S)): no binding

— paper PMC6939458 (Cancer cell, 2019)
